Measured values as given in ChEMBL document CHEMBL2424525, “Synthesis of 3'-azido-2',3'-dideoxy-5-fluorouridine phosphoramidates and evaluation of their anticancer activity” (Eur J Med Chem, 2013).

What was measured:
Assay type in all cases: functional, cell-based
MCF7 = assay: Cytotoxicity against human MCF7 cells after 72 hrs by SRB assay; conditions: MCF7, 72 h
Outline: (§1)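 SRB assay. HeLa and KB cells were grown in RPMI 1640 and MCF-7 cells in DMEM. Cells were fixed with 50% trichloroacetic acid for 1 h at 4 °C, then washed with distilled water. Unbound dye was removed with 1% acetic acid and plates were air dried overnight. OD read at 490 nm. Survival was taken as % absorbance of untreated control. Cytarabine served as internal standard. Three independent experiments.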

KB = assay: Cytotoxicity against human KB cells after 72 hrs by SRB assay; outline: as §1
HeLa = assay: Cytotoxicity against human HeLa cells after 72 hrs by SRB assay; outline: as §1

`[N-]=[N+]=N[C@H]1C[C@H](n2cc(F)c(=O)[nH]c2=O)O[C@@H]1COP(=O)(NCC(F)(F)F)Oc1ccc(Cl)cc1` (stereo not given in full) showed an IC50 (MCF7) of 23.9 µM, an IC50 (KB) of 40.5 µM and an IC50 (HeLa) of 43.9 µM.
`O=c1[nH]c(=O)n([C@H]2C[C@H](O)[C@@H](CO)O2)cc1F` [FLOXURIDINE] was tested, and the IC50 (MCF7) was 12.2 µM, the IC50 (KB) was 8.69 µM and the IC50 (HeLa) was 6.5 µM.
Compound `CCNP(=O)(OC[C@H]1O[C@@H](n2cc(F)c(=O)[nH]c2=O)C[C@@H]1N=[N+]=[N-])Oc1ccc(Cl)cc1` (stereo not given in full) has an IC50 (MCF7) of 1.88 µM, an IC50 (KB) of 1.64 µM and an IC50 (HeLa) of 1.64 µM.
For `CNP(=O)(OC[C@H]1O[C@@H](n2cc(F)c(=O)[nH]c2=O)C[C@@H]1N=[N+]=[N-])Oc1ccc(Cl)cc1` (stereo not given in full), the IC50 (MCF7) was 4.42 µM, the IC50 (KB) was 8.64 µM and the IC50 (HeLa) was 8.43 µM.
For `C=CCNP(=O)(OC[C@H]1O[C@@H](n2cc(F)c(=O)[nH]c2=O)C[C@@H]1N=[N+]=[N-])Oc1ccc(Cl)cc1` (stereo not given in full), the IC50 (MCF7) was 10.4 µM, the IC50 (KB) was 8.59 µM and the IC50 (HeLa) was 9.98 µM.
`O=c1[nH]cc(F)c(=O)[nH]1` [FLUOROURACIL] was tested, and the IC50 (MCF7) was 6.53 µM, the IC50 (KB) was 4.84 µM and the IC50 (HeLa) was 6.23 µM.
In the case of `[N-]=[N+]=NCCCCNP(=O)(OC[C@H]1O[C@@H](n2cc(F)c(=O)[nH]c2=O)C[C@@H]1N=[N+]=[N-])Oc1ccc(Cl)cc1` (stereo not given in full), the IC50 (MCF7) is reported as 22.4 µM, the IC50 (KB) is reported as 46.6 µM and the IC50 (HeLa) is reported as 35.5 µM.
`C#CCNP(=O)(OC[C@H]1O[C@@H](n2cc(F)c(=O)[nH]c2=O)C[C@@H]1N=[N+]=[N-])Oc1ccc(Cl)cc1` (stereo not given in full) was tested, and the IC50 (MCF7) was 5.41 µM, the IC50 (KB) was 3.81 µM and the IC50 (HeLa) was 4.21 µM.
`[N-]=[N+]=NCCCNP(=O)(OC[C@H]1O[C@@H](n2cc(F)c(=O)[nH]c2=O)C[C@@H]1N=[N+]=[N-])Oc1ccc(Cl)cc1` (stereo not given in full) showed an IC50 (MCF7) of 33.1 µM, an IC50 (KB) of 99.3 µM and an IC50 (HeLa) of 96.2 µM.
Compound `Nc1ccn([C@@H]2O[C@H](CO)[C@@H](O)[C@@H]2O)c(=O)n1` [CYTARABINE] has an IC50 (HeLa) of 3.54 µM.
`COC(=O)[C@H](C)NP(=O)(OC[C@H]1O[C@@H](n2cc(F)c(=O)[nH]c2=O)C[C@@H]1N=[N+]=[N-])Oc1ccc(Cl)cc1` (stereo not given in full) was tested, and the IC50 (MCF7) was 38.4 µM, the IC50 (KB) was > 100 µM and the IC50 (HeLa) was 38.4 µM.
`CCCCNP(=O)(OC[C@H]1O[C@@H](n2cc(F)c(=O)[nH]c2=O)C[C@@H]1N=[N+]=[N-])Oc1ccc(Cl)cc1` (stereo not given in full) was tested, and the IC50 (MCF7) was 41.8 µM, the IC50 (KB) was 38.7 µM and the IC50 (HeLa) was 32.9 µM.
Compound `[N-]=[N+]=N[C@H]1C[C@H](n2cc(F)c(=O)[nH]c2=O)O[C@@H]1CO` has an IC50 (MCF7) of 10.3 µM, an IC50 (KB) of 8.11 µM and an IC50 (HeLa) of 11.1 µM.
`CCCNP(=O)(OC[C@H]1O[C@@H](n2cc(F)c(=O)[nH]c2=O)C[C@@H]1N=[N+]=[N-])Oc1ccc(Cl)cc1` (stereo not given in full) was tested, and the IC50 (MCF7) was 27.2 µM, the IC50 (KB) was 26.9 µM and the IC50 (HeLa) was 25.9 µM.
